Measurements reported in ChEMBL document CHEMBL1140409, “Discovery of potent, nonsystemic apical sodium-codependent bile acid transporter inhibitors (Part 2)” (J Med Chem, 2005).

What was measured:
[1] = Maximum biliary concentration (dissolved in aqueous Tween-80) was determined on intragastric administration at 5-0.04 mg/kg in […] of rat gavage model; assay type: ADME, organism-based, Bile; set-up: dose 0.04 mg/kg, route […]; conditions: […] (blood), po
[2] = Amount (dissolved in aqueous Tween-80) in bile of rat was determined by fecal bile acid content for 45 min in a 37 degree C; assay type: ADME, tissue-based, Feces; set-up: concentration or dose not given beside the values; conditions: in vivo, 0.75 h
How it was run: (§1)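 Male Wistar rats (275–300 g) were gavaged once each morning for 4 days at 5, 0.2 or 0.04 mpk in aqueous 0.2% (v/v) Tween-80 (2 mL/kg). Feces from the final 48 h were homogenized in twice their weight of water. Homogenate was diluted in butanol/water (2:0.6), extracted 45 min at 37 °C, centrifuged, and bile acids (μmol/day) measured enzymatically. Scores compared against a reference analogue at 0.04 mg/kg.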

[3] = Efficacy to increase fecal bile acid excretion; ++ is even more effective; assay type: ADME, tissue-based, Feces; conditions: rat; how it was run: as §1
[4] = Maximum biliary concentration (dissolved in aqueous Tween-80) was determined on intragastric administration at 5-0.04 mg/kg in portal vein of rat gavage model; assay type: ADME, organism-based, Bile; set-up: dose 0.04 mg/kg, route […]; conditions: po
[5] = molecular target: T1, Ileal sodium/bile acid cotransporter (Homo sapiens, UniProt Q12908); assay: In vitro inhibition of ASBT mediated uptake of [14C]taurocholate (5 uM) in baby hamster cells expressing human IBAT; assay type: cell-based
T1 sequence (Q12908 whole entry): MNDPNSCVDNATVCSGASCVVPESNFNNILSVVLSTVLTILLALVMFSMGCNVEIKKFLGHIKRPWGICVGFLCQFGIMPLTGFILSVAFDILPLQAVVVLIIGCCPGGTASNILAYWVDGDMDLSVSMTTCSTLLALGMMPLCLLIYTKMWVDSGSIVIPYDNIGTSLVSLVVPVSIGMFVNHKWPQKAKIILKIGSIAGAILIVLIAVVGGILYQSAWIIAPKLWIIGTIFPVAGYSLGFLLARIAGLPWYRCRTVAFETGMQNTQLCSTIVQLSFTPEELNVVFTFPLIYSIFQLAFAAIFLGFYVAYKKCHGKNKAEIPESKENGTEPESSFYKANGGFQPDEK

[6] = Efficacy to increase fecal bile acid excretion; + is more efficacious; assay type: ADME, tissue-based, Feces; conditions: rat; how it was run: as §1

SMILES | Cmax [1] [ng/mL] | Activity [2] [%] | Efficacy [3] | Cmax [4] [ng/mL] | IC50 [5] [nM] | Efficacy [6]
CCCCC1(CCCC)CS(=O)(=O)c2ccc(N(C)C)cc2[C@@H](c2ccc(OCCCCC(=O)O)cc2)[C@H]1O | 5100 | 3.3 | Even more effective | 1100 | 8.5 | –
CCCCC1(CCCC)CS(=O)(=O)c2ccc(N(C)C)cc2[C@@H](c2ccc(OCc3ccc(C[n+]4ccccc4)cc3)cc2)[C@H]1O | – | 0.03 | Even more effective | – | 1 | –
CCCCC1(CCCC)CS(=O)(=O)c2ccc(N(C)C)cc2[C@@H](c2ccc(OCC(=O)O)cc2)[C@H]1O | 960 | 15.04 | – | – | 27 | –
CCCCC1(CCCC)CS(=O)(=O)c2ccc(N(C)C)cc2[C@@H](c2ccc(OCc3cccc(CN(CC(=O)O)CC(=O)O)n3)cc2)[C@H]1O | – | 0.17 | – | – | 4 | More efficacious than analogue 2
